Active and inactive are the calls of the source. No cut-off for these calls is given here.
What was measured:
[1] = tested on: A549; test: Cytotoxicity against human A549 cells after 3 days by MTT assay; details: A549, 3 days
[2] = tested on: LoVo; test: Cytotoxicity against human LoVo cells after 3 days by MTT assay
[3] = tested on: Mus musculus; test: Toxicity in C57BL/6 mouse assessed as body weight at 0.5 mg/kg, ip qd for 5 days ( RVb = 19.06 +/- 1.35 g); type: organism-based; design: dose 0.5 mg/kg, route intraperitoneal; details: in vivo, 120 h
[4] = tested on: Mus musculus; test: Toxicity in C57BL/6 mouse at 0.5 mg/kg, ip qd for 5 days; type: organism-based; design: dose 0.5 mg/kg, route intraperitoneal; details: in vivo, 120 h
[5] = tested on: MDA-MB-435; test: Cytotoxicity against human MDA-MB-435 cells after 3 days by MTT assay; details: MDA-MB-435, 3 days
[6] = tested on: Lewis lung carcinoma cell line; test: Antitumor activity against mouse LLC transplanted in C57BL/6 mouse assessed as tumor growth inhibition at 0.5 mg/kg, ip qd for 5 days; type: functional; details: 120 h, route intraperitoneal
In short: (§1)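 Male C57BL/6 mice (18–20 g) received Lewis lung carcinoma cells subcutaneously in the right axilla. Starting 3 days after implantation, they were dosed i.p. once daily for 5 consecutive days; controls received normal saline. Tumors were excised and weighed on day 14 post-implantation. Growth inhibition was calculated from the average tumor weight of the test group versus the control group.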

[7] = tested on: Lewis lung carcinoma cell line; test: Antitumor activity against mouse LLC transplanted in C57BL/6 mouse assessed as tumor weight at 0.5 mg/kg, ip qd for 5 days (RVb = 1.8 +/- 0.47 g); type: functional; details: route intraperitoneal
In short: as §1

[8] = molecular target: T1, Topoisomerase I (Bos taurus) (UniProt Q2HPH0); test: Inhibition of calf thymus topoisomerase 1-mediated relaxation of supercoiled pBR322 by agarose gel electrophoresis
T1 sequence (whole entry): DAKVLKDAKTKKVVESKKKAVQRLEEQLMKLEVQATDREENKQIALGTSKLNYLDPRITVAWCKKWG
In short: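 Reactions incubated 15 min at 37 °C, then stopped with SDS (0.5% final). After loading buffer was added, products were separated on 0.8% agarose in TAE buffer for 40 min at 120 V. Gels were stained with ethidium bromide at room temperature and photographed under UV transillumination.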

Structure (SMILES)	IC50 [1]	IC50 [2]	Activity [3]	Activity [4]	IC50 [5]	inhibition in vivo at 0.5 mg/kg [6]	Activity [7]	inhibition [8]
CCC1(O)CC(=O)OCc2c1cc1n(c2=O)Cc2c-1nc1cccc(OC)c1c2C (centres undefined)	10.9 µM	5.47 µM	19.77 g	Non-toxic	7.73 µM	23.2%	1.38 g	–
CCC1(O)CC(=O)OCc2c1cc1n(c2=O)Cc2c-1nc1ccc(OC)cc1c2C (centres undefined)	3.52 µM	1.32 µM	–	–	2.61 µM	–	–	–
CCC1(O)CC(=O)OCc2c1cc1n(c2=O)Cc2c-1nc1ccccc1c2C (centres undefined)	0.468 µM	1.16 µM	18.8 g	Non-toxic	3.88 µM	41.2%	1.06 g	Active
CCC1(O)CC(=O)OCc2c1cc1n(c2=O)Cc2c-1nc1ccc(O)cc1c2C (centres undefined)	9.89 µM	7.09 µM	–	–	3.39 µM	–	–	–
CCC1(O)CC(=O)OCc2c1cc1n(c2=O)Cc2c-1nc1ccc(Br)cc1c2C(F)(F)F (racemic)	27.9 µM	13.3 µM	–	–	11 µM	–	–	–
CCC1(O)CC(=O)OCc2c1cc1n(c2=O)Cc2c-1nc1ccc(C(F)(F)F)cc1c2C (centres undefined)	> 225 µM	> 225 µM	–	–	> 225 µM	–	–	–
CCC1(O)CC(=O)OCc2c1cc1n(c2=O)Cc2c-1nc1ccc(OC)cc1c2C(F)(F)F (racemic)	0.832 µM	14.6 µM	–	–	21.4 µM	–	–	–
CCC1(O)CC(=O)OCc2c1cc1n(c2=O)Cc2c-1nc1cccc(OC)c1c2C(F)(F)F (racemic)	5.13 µM	3.43 µM	–	–	2.87 µM	–	–	–
CCC1(O)CC(=O)OCc2c1cc1n(c2=O)Cc2c-1nc1ccc(C(F)(F)F)cc1c2C(F)(F)F (racemic)	20.3 µM	22.9 µM	–	–	5.32 µM	–	–	–
CC[C@@]1(O)C(=O)OCc2c1cc1n(c2=O)Cc2cc3c(CN(C)C)c(O)ccc3nc2-1 [TOPOTECAN]	–	–	19.24 g	Non-toxic	–	47.5%	0.94 g	–
CCC1(O)CC(=O)OCc2c1cc1n(c2=O)Cc2c-1nc1ccc(Br)cc1c2C (centres undefined)	29.1 µM	2.31 µM	–	–	30.9 µM	–	–	–
CCC1(O)CC(=O)OCc2c1cc1n(c2=O)Cc2c-1nc1ccccc1c2C(F)(F)F (racemic)	0.313 µM	1.29 µM	19.16 g	Non-toxic	2.33 µM	45.6%	0.98 g	Active
CCC1(O)CC(=O)OCc2c1cc1n(c2=O)Cc2c-1nc1ccc(O)cc1c2C(F)(F)F (racemic)	16.2 µM	4.01 µM	–	–	11.2 µM	–	–	–

— ChEMBL document CHEMBL1177840, “Trifluoromethyl-promoted homocamptothecins: synthesis and biological activity” (Eur J Med Chem, 2010)
